TAAR1 antagonist: antagonists of human TAAR1 | Q96RJ0 | CHO RD-HGA16 TAAR1, Fluo-8 calcium fluorescence, antagonist | 360,000 tested, 1.5% active | inhibition, % at 3 µM | AID 624466;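 active = inhibition above a per-plate cutoff, the mean inhibition of test compounds on that plate plus 3 SD, cut at about 49% in these data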;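 also: 0% = DMSO plus EC80 beta-PEA response and 100% = DMSO alone without agonist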
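Test system: hTAAR1-expressing CHO RD-HGA16 cells, Gα16-coupled; Probe or stimulus: EC80 β-phenethylamine stimulus; Compound dosing: single nominal final test compound concentration of 3 µM; Timing: 140 s kinetic read after compound, 140 s after agonist; Signal: Fluo-8 calcium-sensitive fluorescence; Measure: % inhibition of agonist calcium response; Controls: DMSO and EC80 PEA controls.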
HTR2A ag: activates the mouse 5-HT2A serotonin receptor; AID 624169; activation, % at 7.6 µM; P35363; CHO-K1 mHTR2A beta-arrestin complementation, luminescence; percent of 30 µM serotonin response; 360,000 tested, 0.66% active;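 active = activation above a run cutoff, the mean activation of all tested compounds plus 3 SD, cut at about 14% in these data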;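 also: 0% = plate median of compound wells and 100% = 30 µM serotonin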
Target sequence (P35363 whole entry, looked up): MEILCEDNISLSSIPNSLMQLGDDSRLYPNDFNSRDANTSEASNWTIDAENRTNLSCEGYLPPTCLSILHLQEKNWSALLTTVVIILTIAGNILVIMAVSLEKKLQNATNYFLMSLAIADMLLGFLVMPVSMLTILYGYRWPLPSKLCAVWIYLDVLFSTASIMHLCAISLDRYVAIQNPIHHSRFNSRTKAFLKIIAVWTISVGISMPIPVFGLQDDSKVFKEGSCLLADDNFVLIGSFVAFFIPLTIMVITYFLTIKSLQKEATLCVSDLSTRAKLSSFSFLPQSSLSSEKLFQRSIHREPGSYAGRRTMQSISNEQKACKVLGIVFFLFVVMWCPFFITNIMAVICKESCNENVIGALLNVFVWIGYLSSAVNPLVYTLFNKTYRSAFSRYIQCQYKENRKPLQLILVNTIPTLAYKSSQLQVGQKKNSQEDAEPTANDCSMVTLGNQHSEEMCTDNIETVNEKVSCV
MC4R antag cAMP: blocks human MC4R cAMP signaling. MC4R-expressing cells, MTII-stimulated cAMP, LANCE TR-FRET. inhibition, % at 6.5 µM. 360,000 tested, 0.48% active. AID 540295;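 active = inhibition above its plate's cutoff, the mean of tested wells on that plate plus 3 SD, cut at about 29% in these data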;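 also: 0% = Melanotan II alone and 100% = Melanotan II plus saturating MCL0020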
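Assay system: U2OS cells stably expressing human melanocortin 4 receptor (MC4R) / Dosing: 6.5 µM / Timing: compound 30 min, challenge 1 h, detection 1 h / Measured by: Eu-cAMP/anti-cAMP TR-FRET, emission 671 nm / Replicates: singlicate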
TAAR1 ag: agonists of human TAAR1 | Q96RJ0 | CHO RD-HGA16 TAAR1, Fluo-8 calcium fluorescence; vehicle wells 0%, saturating PEA agonist 100% | activation, % at 3 µM | 360,000 tested, 0.99% active | AID 624467;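 active = activation above the mean activation of all test compounds in the run plus 3 SD, cut at about 38% in these data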
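Test system: RD-HGA16 (CHO) cells co-expressing Gα16 and hTAAR1; dosing: one-point dosing at 3 µM (nominal); timing: 17-24 h seeding, 75 min 37 °C dye, 30 min RT; signal: kinetic Fluo-8 calcium fluorescence; read-out basis: % activation relative to PEA EC100 response; controls: DMSO and PEA EC100; replicates: n 1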
B2AR ag: agonists of human beta-2 adrenergic receptor inducing internalization | 340,000 tested, 0.43% active | Am2.2-beta2AR cells, FAP receptor internalization, flow cytometry | P07550 | response, % (concentration not given with the values);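 active = response above a set limit, near 3 SD of response in nonfluorescent compounds, cut at about 42% in these data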
MC4R ag barr: activates human MC4R beta-arrestin recruitment. P32245. U2OS MC4R beta-arrestin complementation, luminescence; percent of melanotan II response, DMSO zero. activation, % at 8.9 µM. 360,000 tested, 0.98% active;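 active = activation above a per-plate cutoff, the mean activation of sample wells on that plate plus 3 SD, cut at about 8% in these data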
TAAR1 ag conf: human TAAR1 agonism, confirmed; activation, % at 3 µM; shares compounds with TAAR1 ag; AID 651783; 2,400 tested, 82% active; CHO RD-HGA16 TAAR1, Fluo-8 calcium fluorescence; scaled: DMSO 0%, maximal phenethylamine 100%;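 active = activation above a cutoff set at the run's mean compound activation plus 3 SD, cut at about 39% in these data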
Ga16 nonsel ag: nonselective agonism, TAAR1 counter-screen; AID 651787; 2,400 tested, 50% active; activation, % at 3 µM; shares compounds with TAAR1 ag; CHO-Ga16 parental, Fluo-8 calcium fluorescence; normalized to maximal ATP response, DMSO zero;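 active = activation above the run cutoff, the mean activation over all tested wells plus 3 SD, cut at about 12% in these data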;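 also: 0% = DMSO wells and 100% = maximal ATP response on the peak over basal ratio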
TAAR1 desens: TAAR1 response desensitization, agonist counter-screen; shares compounds with TAAR1 ag; CHO RD-HGA16 hTAAR1, Fluo-8 calcium, beta-PEA response inhibition; inhibition, % at 3 µM; 2,400 tested, 46% active;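 active = inhibition above the run cutoff, the mean inhibition of all test compounds plus 3 SD, cut at about 49% in these data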;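 also: beta-PEA stimulus applied at its EC80; loss of beta-PEA calcium signal after compound pretreatment read as receptor desensitization; 0% = DMSO with beta-PEA at EC80 and 100% = DMSO alone without agonist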
Ga16 antag count: nonselective Ga16 antagonist in TAAR1 agonist counter-screen | shares compounds with TAAR1 ag | CHO-Ga16 ATP-induced calcium, Fluo-8 fluorescence | inhibition, % at 3 µM | 2,400 tested, 39% active | AID 651952;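 active = inhibition above the plate's mean compound inhibition plus 3 SD, computed per plate, cut at about 22% in these data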;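 also: 0% = EC80 ATP with DMSO and 100% = DMSO wells without ATP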
Starred values were filed as active, the others as inactive; nt = no result given. The list is not random: actives were taken first. Their share in the collection is about 4.3%.

SMILES	TAAR1 antagonist	HTR2A ag	MC4R antag cAMP	TAAR1 ag	B2AR ag	MC4R ag barr	TAAR1 ag conf	Ga16 nonsel ag	TAAR1 desens	Ga16 antag count
O=C(Nc1ccccc1)c1nc[nH]c1C(=O)Nc1ccccc1F	-5	-2	12	2	nt	3	nt	nt	nt	nt
CCNS(=O)(=O)c1ccc(NC(=S)NCc2ccco2)cc1	20	-3	19	4	2	-1	nt	nt	nt	nt
Cc1ccc(C(=O)O/N=C(\N)Cc2cccc3ccccc23)cc1	40	-2	4	57*	8	5	52*	-1	11	-1
COc1cc2c(cc1NC(=O)COC(=O)[C@@H](NS(=O)(=O)c1cccc(Cl)c1)C(C)C)oc1ccccc12	-6	-6	10	-1	-7	0	nt	nt	nt	nt
CC(C)[C@H](NC(=O)c1ccccc1)C(=O)N1CCC[C@H]1C(=O)NCCc1ccccc1Cl	83*	nt	nt	80*	nt	nt	96*	4	93*	4
O=[N+]([O-])c1ccc(N2CCc3ccccc3C2)cc1	4	-7	19	7	5	0	nt	nt	nt	nt
COC(=O)[C@]12C[C@H](CC(=O)NCc3ccccc3)C(=O)N(Cc3ccccc3)C1=C[C@H](C1CCCC1)O[C@@H]2C	-12	nt	nt	-1	nt	nt	nt	nt	nt	nt
COc1cccc(-c2c(C(=O)N/N=C(\C)c3ccc(Cl)s3)nnn2-c2nonc2N)c1	59*	-10	5	89*	5	-3	82*	52*	64*	39*
O=C(Cc1cccs1)Nc1ccc(-c2nnc(-c3ccccc3)o2)cc1	9	-1	4	13	-3	0	nt	nt	nt	nt
Cc1nn(CC(=O)N2CCc3ccccc3C2)c(C)c1[N+](=O)[O-]	-13	6	10	58*	-16	-1	69*	1	23	3
NC(c1csc(Nc2ccc(C(F)(F)F)cn2)n1)C1CCCCC1 (configuration not stated)	20	5	3	76*	nt	8.9*	75*	43*	60*	55*
Cc1ccc(S(=O)(=O)N2CCCCC2)cc1NC(=O)COC(=O)CN1C(=O)NC2(CC(C)CC(C)(C)C2)C1=O (configuration not stated)	-9	1	-6	9	-2	-4	nt	nt	nt	nt
CC(NC(=O)C=Cc1ccco1)C(=O)NC(Cc1ccccc1)C(N)=O (configuration not stated)	-8	nt	nt	1	nt	nt	nt	nt	nt	nt
CC(=O)Nc1ccc(Sc2ncccc2C(=O)Nc2ccc(OC(F)(F)F)cc2)cn1	104*	3	-2	139*	11	1	143*	107*	104*	90*
O=C(Nc1cccc(NC(=O)c2ccc(F)cc2)c1)c1ccc(F)cc1	31	1	16	47*	4	7	2	2	0	4
CC(C)NC(=O)C1(C)CSCC(=O)N1Cc1ccco1 (configuration not stated)	-4	3	nt	2	nt	nt	nt	nt	nt	nt
C[C@H](c1ccccc1)N1C[C@@H](COCc2ccccc2)Oc2cccc(Oc3ccc(F)cc3)c2S1(=O)=O	-5	nt	nt	3	nt	nt	nt	nt	nt	nt
CC(C)N(C)c1ncnc2c1ncn2[C@H]1CN(CCc2ccccc2)C[C@@H](CO)O1	-13	4	4	48*	nt	1	63*	6	6	7
CCCCc1nnn2c1C1c3cc(Br)ccc3CCN1C(=O)C2 (configuration not stated)	-20	nt	nt	2	nt	nt	nt	nt	nt	nt
O=C(NCCCn1ccnc1)c1ccc(-c2cccc(C(F)(F)F)c2)o1	-4	-16	1	-1	13	1	nt	nt	nt	nt
CCOc1cccc(-c2c(C(=O)N/N=C(\C)c3ccncc3)nnn2-c2nonc2N)c1	15	0	1	19	1	0	nt	nt	nt	nt
CCOC(=O)N1CCC(NC(=O)c2cc(C(=O)NCc3cccc(Cl)c3)ccc2CO)CC1	-4	-1	6	1	-10	1	nt	nt	nt	nt
CCCC(=O)OC[C@H]1CN(C2CCCC2)S(=O)(=O)c2c(Oc3ccc(F)cc3)cccc2O1	-18	nt	nt	1	nt	nt	nt	nt	nt	nt
CCOc1ccc(-c2cc(C(=O)Nc3cc(OC)c(OC)c(OC)c3)[nH]n2)c(C)c1	34	6	-10	4	nt	-1	nt	nt	nt	nt
CCOC(=O)c1[nH]c(C)c(C(=O)OCC(=O)NC2CCS(=O)(=O)C2)c1C (configuration not stated)	2	2	9	8	1	-1	nt	nt	nt	nt
SMILES	TAAR1 antagonist	HTR2A ag	MC4R antag cAMP	TAAR1 ag	B2AR ag	MC4R ag barr	TAAR1 ag conf	Ga16 nonsel ag	TAAR1 desens	Ga16 antag count
O=C(Nc1ccccc1)Nc1ccc2ncoc2c1	6	-3	1	59*	10	5	88*	9	61*	12
O=C(Nc1ccccc1)Nc1ccc(Oc2cccnc2)nc1	-18	-7	8	67*	-10	-1	90*	12*	80*	20
C#CC1(O)CCC2C3CCC4=Cc5oncc5CC4(C)C3CCC21C (configuration not stated)	65*	-6	10	51*	nt	2	62*	31*	70*	35*
C=CCn1c(=N)n(CC(=O)c2cccc([N+](=O)[O-])c2)c2ccccc21	-4	-4	7	1	-9	-1	nt	nt	nt	nt
Cc1cc(Cl)c(OCCCNC2CCCC2)c(Br)c1	-3	1	-2	58*	0	7	28	11	5	13
COc1ccc(OC(=O)NCCc2ccccc2)cc1	-23	5	11	57*	-3	-1	84*	4	73*	10
CCC(=O)c1ccc(OC(=O)c2ccc(Br)o2)cc1	84*	-3	-5	123*	1	0	76*	71*	64*	51*
O=[N+]([O-])c1ccc(CNCc2cc(Cl)ccc2O)cc1	4	-3	4	51*	1	2	60*	20*	20	12
COc1ccc(OCC(=O)NC(=S)Nc2ccc3c4c(cccc24)CC3)cc1	-27	1	24	36	-2	4	nt	nt	nt	nt
COCCn1nnnc1CN(CCc1ccccc1)Cc1cc2cc(OC)ccc2[nH]c1=O	39	-4	-1	83*	-11	1	79*	9	48	13
COCOCCn1cc(CN2CCS(=O)(=O)N(Cc3ccc(-c4ccc(C)cc4)cc3)C(C)C2=O)nn1 (configuration not stated)	-9	8	5	6	nt	1	nt	nt	nt	nt

Screening results (PubChem)
